ChEMBL document CHEMBL1153767, “Bromoalkoxyxanthones as promising antitumor agents: synthesis, crystal structure and effect on human tumor cell lines” (2009)

Key:
Format in all cases: functional
MDA-MB-231 = experiment: Antitumor activity against human estrogen receptor deficient MDA-MB-231 cells assessed as inhibition of growth after 48 hrs using sulforhodamine B dye; details: MDA-MB-231, 48 h
NCI-H460 = experiment: Antitumor activity against human NCI-H460 cells assessed as inhibition of growth after 48 hrs using sulforhodamine B dye; details: NCI-H460, 48 h
Method in brief: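 NCI-H460 plated at 0.75 × 10⁴ cells/mL, grown 24 h, then treated 48 h with five serial dilutions from DMSO stocks (DMSO at most 0.5%, vehicle control included). After fixing, washing and staining, solubilized dye read at 492 nm. GI50 (50% net growth inhibition) derived from the dose–response curve; 3–5 independent duplicate experiments, mean ± SEM.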

MCF7 = experiment: Antitumor activity against human MCF7 cells expressing estrogen receptor assessed as inhibition of growth after 48 hrs using sulforhodamine B dye; details: MCF7, 48 h
Method in brief: (§1)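 Cells pre-grown 24 h after plating at 1.5 × 10⁵ cells/mL, then exposed 48 h to five serial concentrations from DMSO stocks (DMSO at most 0.5%, vehicle control included). Adherent cells fixed, washed and stained; bound dye solubilized and absorbance read at 492 nm. GI50 (50% inhibition of net growth) from dose–response curve; 3–5 independent experiments in duplicate, mean ± SEM.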

SF-268 = experiment: Antitumor activity against human SF268 cells assessed as inhibition of growth after 48 hrs using sulforhodamine B dye; details: SF-268, 48 h; method in brief: as §1

Row | SMILES | GI50 (MDA-MB-231) | GI50 (NCI-H460) | GI50 (MCF7) | GI50 (SF-268)
1 | O=c1c2ccccc2oc2cccc(OCCCCCCBr)c12 | > 100 µM | 30.7 µM | 22.7 µM | 30.2 µM
2 | O=c1c2ccccc2oc2cccc(OCCCCCCOc3cccc4oc5ccccc5c(=O)c34)c12 | > 100 µM | > 100 µM | > 100 µM | > 100 µM
3 | O=C(c1ccccc1O)c1ccc(O)cc1O | – | 91.2 µM | 100 µM | > 100 µM
4 | COc1cccc2c1C(=O)c1c(O)c3c(c(O)c1C2=O)C[C@@](O)(C(=O)CO)C[C@@H]3O[C@H]1C[C@H](N)[C@H](O)[C@H](C)O1 [DOXORUBICIN] | 0.0109 µM | 0.094 µM | – | 0.094 µM

Further lines, with some results ahead:

Row | GI50 (MDA-MB-231) | GI50 (NCI-H460) | GI50 (MCF7) | SMILES | GI50 (SF-268)
5 | > 100 µM | > 100 µM | > 100 µM | O=c1c2ccccc2oc2c(O)c(OCCCCCCBr)ccc12 | > 100 µM
6 | 56.8 µM | > 100 µM | 20.5 µM | O=c1c2ccccc2oc2c(OCCCCCCBr)c(OCCCCCCBr)ccc12 | > 100 µM
7 | 66 µM | 84.9 µM | > 100 µM | O=c1c2ccccc2oc2cccc(O)c12 | 70.8 µM
8 | 22.8 µM | 11.4 µM | 52.4 µM | O=c1c2ccccc2oc2c(O)c(O)ccc12 [3,4-DIHYDROXYXANTHONE] | 22.6 µM
